Experimental data published in ChEMBL document CHEMBL4376888, “Discovery of Potent, Selective, and Direct Acid Sphingomyelinase Inhibitors with Antidepressant Activity” (J Med Chem, 2020).
The source made the active and inactive calls. The calls are words filed in the database; no cut-off is given here.

Experiments:
Rattus norvegicus [1] = experiment: Antidepressant activity in Sprague-Dawley rat model of reserpine-induced depression assessed as reduction in total time spent in center at 6 to 24 mg/kg, ip administered twice daily for 2 weeks measured for 5 mins by open field test; type: functional, organism-based
Method in brief: (§1)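 Female SD rats (6-8 weeks, 200 g) given reserpine 4 mg/Kg ip daily to induce depression; test agent in 5% DMSO, 2% Tween 80, 5% glucose, ip twice daily for two weeks. Open field: 100×100 cm box, 25 squares, walls about 42 cm, tested 7:30–12:00. Rat placed in central square; centre time, grid crossings, rearing and grooming recorded over 5 min. n=8, mean ± SD.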

Rattus norvegicus [2] = experiment: Antidepressant activity in Sprague-Dawley rat model of reserpine-induced depression assessed as increase in frequency of upright at 6 to 24 mg/kg, ip administered twice daily for 2 weeks measured for 5 mins by open field test; type: functional, organism-based; method in brief: as §1
Rattus norvegicus [3] = experiment: In vivo inhibition of acid sphingomyelinase in Sprague-Dawley rat model of reserpine-induced depression assessed as reduction in enzyme activity in cerebral cortex at 24 mg/kg, ip administered twice daily for 2 weeks measured post-last dose by NBD-sphingomyelin substrate-based fluorescence assay (reference value: 53%); set-up: scale not given: the % may be the effect or the level left
[4] = Ratio of drug uptake in Sprague-Dawley rat brain to plasma at 48 mg/kg, ip after 4 hrs by LC-MS/MS analysis; type: ADME, organism-based; details: read-out: BPR
Method in brief: (§2)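 Nine female SD rats, three per time point, single ip dose of 48 mg/Kg. At 0.5, 2 and 4 h rats were anesthetized with CO2. Heart blood was taken into EDTA-K2 and centrifuged 1500 g, 10 min, for plasma. Brain was weighed and homogenized 1:5 in 20% methanol-water. LC-MS/MS on a C18 column. Mean of 3.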

[5] = Drug concentration in Sprague-Dawley rat plasma at 48 mg/kg, ip after 2 hrs by LC-MS/MS analysis; type: ADME, organism-based; method in brief: as §2
[6] = target: T1, Sphingomyelin phosphodiesterase (Homo sapiens, UniProt P17405); experiment: Inhibition of recombinant human acid sphingomyelinase (His62 to Pro628 residues) using NBD-sphingomyelin as substrate after 30 mins by fluorescence based assay
T1 sequence (P17405 whole entry): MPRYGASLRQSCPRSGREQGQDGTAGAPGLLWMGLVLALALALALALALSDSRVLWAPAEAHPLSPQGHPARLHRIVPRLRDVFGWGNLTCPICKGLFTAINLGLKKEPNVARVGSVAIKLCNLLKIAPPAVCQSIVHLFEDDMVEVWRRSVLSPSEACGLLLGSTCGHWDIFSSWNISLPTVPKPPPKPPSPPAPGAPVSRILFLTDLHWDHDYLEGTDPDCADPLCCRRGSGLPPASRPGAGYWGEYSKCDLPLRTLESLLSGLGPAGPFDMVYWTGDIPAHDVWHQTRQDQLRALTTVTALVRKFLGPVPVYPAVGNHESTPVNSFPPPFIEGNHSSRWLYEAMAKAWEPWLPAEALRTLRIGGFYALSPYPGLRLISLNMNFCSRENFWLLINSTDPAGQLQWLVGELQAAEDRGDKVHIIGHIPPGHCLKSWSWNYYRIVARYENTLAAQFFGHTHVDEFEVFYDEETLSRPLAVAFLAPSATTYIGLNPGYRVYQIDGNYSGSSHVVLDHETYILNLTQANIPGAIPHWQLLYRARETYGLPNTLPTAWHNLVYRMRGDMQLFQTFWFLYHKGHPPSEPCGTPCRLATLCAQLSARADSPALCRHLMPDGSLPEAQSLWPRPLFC
Method in brief: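 Buffer 100 mM sodium acetate pH 4.7, 1% Triton X-100, 40 mM CaCl2, 100 μM ZnCl2. Inhibitors in DMSO at various concentrations, 37 °C, 30 min. NBD-ceramide fluorescence after chloroform/methanol extraction and TLC.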

[7] = Drug uptake in human CMEC/D3 cells at 40 uM after 0.5 to 4 hrs by HPLC analysis; type: ADME, cell-based; details: hcmec/d3, 40 µM
Method in brief: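 hCMEC/D3 cells seeded at 2×10^5/well and grown to 80%. Compound added at a final 40 μM; serum-free medium as control. At time points, cells washed with ice-cold PBS, lysed on ice 30 min, spun 12000 rpm, 4 °C, 15 min. Lysate protein by BCA and compound content measured; uptake rate = lysate concentration/dose concentration. n=3.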

[8] = Drug concentration in Sprague-Dawley rat brain at 48 mg/kg, ip after 2 hrs by LC-MS/MS analysis; type: ADME, organism-based; details: read-out: Drug uptake; method in brief: as §2
Rattus norvegicus [9] = experiment: Antidepressant activity in Sprague-Dawley rat model of reserpine-induced depression assessed as increase in grooming frequency at 6 to 24 mg/kg, ip administered twice daily for 2 weeks measured for 5 mins by open field test; type: functional, organism-based; method in brief: as §1
[10] = target: T2, Sphingomyelin phosphodiesterase 2 (Homo sapiens) (UniProt O60906); experiment: Inhibition of neutral sphingomyelinase (unknown origin) at 100 uM using NBD-sphingomyelin as substrate after 30 mins by fluorescence based assay
T2 sequence (whole entry): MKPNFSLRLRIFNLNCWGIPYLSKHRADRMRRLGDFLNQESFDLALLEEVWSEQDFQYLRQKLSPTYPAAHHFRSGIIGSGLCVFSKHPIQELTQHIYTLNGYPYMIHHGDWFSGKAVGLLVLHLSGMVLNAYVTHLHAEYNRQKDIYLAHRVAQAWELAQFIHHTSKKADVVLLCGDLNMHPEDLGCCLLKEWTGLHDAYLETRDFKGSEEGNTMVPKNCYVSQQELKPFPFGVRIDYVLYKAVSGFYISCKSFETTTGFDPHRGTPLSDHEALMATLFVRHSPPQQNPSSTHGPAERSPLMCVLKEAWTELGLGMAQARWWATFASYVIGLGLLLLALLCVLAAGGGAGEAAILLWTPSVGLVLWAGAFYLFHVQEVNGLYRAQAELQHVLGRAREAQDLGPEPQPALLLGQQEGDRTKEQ
Method in brief: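 Neutral sphingomyelinase assay run as the ASM cell-extract assay (NBD-sphingomyelin, 37 °C, 30 min, chloroform/methanol extraction, TLC, NBD-ceramide fluorescence). Buffer was 200 mM Tris-HCl pH 7.4 with 10 mM MgCl2 and 10 mM dithiothreitol. Tested at 100 μM.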

[11] = Drug concentration in Sprague-Dawley rat plasma at 48 mg/kg, ip after 0.5 hrs by LC-MS/MS analysis; type: ADME, organism-based; method in brief: as §2
[12] = Drug concentration in Sprague-Dawley rat brain at 48 mg/kg, ip after 4 hrs by LC-MS/MS analysis; type: ADME, organism-based; details: read-out: Drug uptake; method in brief: as §2
Rattus norvegicus [13] = experiment: In vivo inhibition of acid sphingomyelinase in Sprague-Dawley rat model of reserpine-induced depression assessed as residual enzyme activity in hippocampus at 24 mg/kg, ip administered twice daily for 2 weeks measured post-last dose by NBD-sphingomyelin substrate-based fluorescence assay (reference value: 73%); type: functional
Method in brief: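 Cortex and hippocampus taken from half brain of reserpine-model rats treated ip twice daily for two weeks. Total protein by BCA. ASM assay on 300 μg protein with 4 μg NBD-sphingomyelin, run as the in vitro assay. NBD-ceramide fluorescence on TLC, expressed relative to normal control set at 100%. n=5, mean ± SD.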

O=C(NO)c1cc(OCc2ccc(-c3ccc(Cl)cc3)cc2)no1
Activity (Rattus norvegicus [1]): Active | Activity (Rattus norvegicus [2]): Active | Activity (Rattus norvegicus [3]): 27% | Kp at 4 h [4]: 9.55 | concentration at 2 h [5]: 762 ng/mL | IC50 [6]: 3.37 µM | Drug uptake [7]: Active | concentration at 2 h [8]: 4760 ng/g | Activity (Rattus norvegicus [9]): Active | inhibition [10]: inactive | concentration at 0.5 h [11]: 709 ng/mL | concentration at 4 h [12]: 1300 ng/g | Activity (Rattus norvegicus [13]): 33%
